NR2E3 ag-1: activates human photoreceptor nuclear receptor NR2E3. 0.12% of 320,000 active. AID 2300. GST-NR2E3/biotin-RetCOR TR-FRET, 1536-well. inhibition of corepressor binding, % at 4.78 µM;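 active means percent inhibition above the cutoff of mean plus 3 SD of all tested compounds, set per screening campaign, cut at about 20% in these data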;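 further: 0% = DMSO wells and 100% = biotin wells as full block of FRET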
Target sequence (Q9Y5X4 whole entry, looked up): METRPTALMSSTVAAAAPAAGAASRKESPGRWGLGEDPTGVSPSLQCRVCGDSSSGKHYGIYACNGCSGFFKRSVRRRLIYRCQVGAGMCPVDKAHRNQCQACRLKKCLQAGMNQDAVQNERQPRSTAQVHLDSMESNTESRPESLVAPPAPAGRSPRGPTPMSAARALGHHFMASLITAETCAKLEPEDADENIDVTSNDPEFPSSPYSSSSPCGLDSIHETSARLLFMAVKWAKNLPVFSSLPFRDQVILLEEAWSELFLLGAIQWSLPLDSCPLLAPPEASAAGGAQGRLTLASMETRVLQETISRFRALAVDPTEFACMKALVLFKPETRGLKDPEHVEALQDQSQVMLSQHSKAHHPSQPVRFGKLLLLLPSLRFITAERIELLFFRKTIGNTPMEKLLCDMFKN
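System: GST-tagged NR2E3 plus biotinylated RetCOR corepressor; Buffer or medium: pH 7.5 Tris-based buffer; Probe or stimulus: RetCOR corepressor, biotinylated, 7 nM; Doses: compound at 4.8 µM, single dose; Schedule: 5 h incubation at 4 °C; Technique: time-resolved FRET; Evaluation: percent inhibition of TR-FRET ratio; Replication: one well per compound, singlicate testing.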
Rev-erbA mod: Rev-erb alpha (human) modulation | 0.79% of 370,000 active | Rev-erbα–FITC-DNA binding, fluorescence polarization, 90 min | P20393 | activity, % at 10 µM | AID 1259318;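 active means activity above about 14%, limit read from the data; passing the limit was not always enough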;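 further: 0% = DMSO wells with 35 nM protein and 100% = DMSO wells with 750 nM protein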
NR2E3 ag-2: agonists of human NR2E3 nuclear receptor; Q9Y5X4; 0.35% of 360,000 active; CHO-S Gal4-NCOR/VP16-NR2E3 two-hybrid, luciferase; inhibition of corepressor binding, % at 3.98 µM;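 active means inhibition above the mean of all tested compounds plus 3 SD, cut at about 70% in these data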;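 further: 0% = DMSO with NR2E3 transfected cells and 100% = cells lacking NR2E3 construct; higher means lower luciferase signal from less NR2E3 corepressor binding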
PG9 Ab binder: binds the HIV-1 gp120 antibody PG9; TR-FRET gp120-PG9 antibody binding; 0.43% of 360,000 active; inhibition, % at 6.7 µM; in the data active means inhibition above about 8.5%
Rev-erbA confirm: Rev-erb alpha (human) modulation, hit confirmation. shares compounds with Rev-erbA mod. Rev-erb alpha FITC-DNA binding, fluorescence polarization, 90 min. activation, % at 25 µM. 61% of 3,000 active. AID 1259319;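 active means activation at or above a set limit, or at least 3 SD above the negative control mean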;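 further: 0% = 35 nM protein with DMSO and 100% = 750 nM protein high control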
RORg counter: affects RORgamma DNA binding in a Rev-erb alpha counter-screen. AID 1259320. 8% of 910 active. IC50, µM. shares compounds with Rev-erbA mod. purified RORgamma protein-FITC-DNA binding, fluorescence polarization;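 active means Compounds whose fitted half-maximal concentration for disrupting protein-DNA binding is below 10 micromolar; the record names Rev-erb in its text, so the target is in doubt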
An asterisk follows results filed as active; i = inactive; x = not tested or not shown. Rows were chosen to be rich in hits. Some 1.4% of all compounds tested hit in one or more screens of this group.

SMILES | NR2E3 ag-1 | Rev-erbA mod | NR2E3 ag-2 | PG9 Ab binder | Rev-erbA confirm | others
CCOc1ccc(CCNC(=O)COC(=O)c2ccc(S(C)(=O)=O)cc2)cc1OCC | 2 | 17* | 12 | -2 | 3
O=C(CN1CCCN(Cc2ccc(F)cc2Cl)C1=O)NC1CCCC1 | 5 | 4 | -10 | 2 | x
O=C(COc1ccc([N+](=O)[O-])cc1)Nc1cccc2nsnc12 | 4 | 24* | -15 | -3 | 22*
CCN1CCN(Cc2ccc(NC(=O)c3ccc(C)c(NC(=O)c4nccn4C)c3)cc2C(F)(F)F)CC1 | 1 | -3 | -11 | 0 | x
Cn1c2ccccc2c(=O)c2c(=O)n(C3CCCCCC3)c(C3CCCCC3)nc21 | x | 161* | -35 | -3 | 79*
COC(=O)c1ccc(NC(=O)c2ccc3c(c2)C(=O)N(C)C3=O)cc1 | 0 | 52* | -5 | -1 | 34* | RORg counter=>40
CC(=O)N1CC(C)Sc2ccc(S(=O)(=O)NC3CCCCC3)cc21 (centres undefined) | -1 | 3 | 41 | -2 | x
CCOc1ccc2nc(SCC(=O)Nc3ccc(S(=O)(=O)N4CCCC4)cc3)c(C)cc2c1 | 1 | 25* | -11 | 0 | 17
CC(=O)O[C@]1(C(C)=O)CCC2C3C=C(Cl)C4=CC(=O)CC[C@]4(C)C3CC[C@@]21C (some centres undefined) | x | 4 | x | x | x
O=C(CSc1nc2ccccc2c(=O)n1-c1ccc(F)cc1)Nc1ccc(Cl)c(S(=O)(=O)N2CCOCC2)c1 | -3 | 63* | -25 | 0 | 33* | RORg counter=>40
Cc1nn(C)c(C)c1NC(=O)CSc1nc(-c2ccccc2Cl)nc2c1cnn2-c1ccccc1 | -6 | 102* | -21 | 3 | 92* | RORg counter=6.8*
COc1cccc(OCc2cc(/C=N/n3cncn3)ccc2OC)c1 | -2 | -1 | 22 | 0 | x
COc1ccc(NC(=O)N2CCN(c3cccc(C(F)(F)F)c3)CC2)cc1 | 2 | -1 | 24 | 2 | x
CCCCc1oc2ccccc2c1C(=O)c1cc(I)c(OCCN(CC)CC)c(I)c1 | x | 0 | x | -2 | x
CC1Cc2ccccc2N1C(=O)CSc1ncccn1 (centres undefined) | 4 | -3 | -4 | 1 | x
Cc1cccc(C(=O)Nc2ccc(N3CCN(c4ccc(C(F)(F)F)cn4)CC3)nc2)c1 | 6 | 65* | -27 | 0 | -4
CC1CCCCC1NC(=O)COC(=O)c1ccc2c(=O)n3c(nc2c1)CCC3 (centres undefined) | x | 1 | -2 | 2 | x
C/C(=N\N(Cc1ccccc1)c1ccccc1)c1ccncc1 | -4 | 43* | -17 | -3 | 40* | RORg counter=>40
Cc1ccc(P(=O)(OCCN2CCOCC2)C(C)(C)C)o1 (centres undefined) | 1 | 1 | -31 | -1 | x
C=CCn1c(COc2ccc(Cl)cc2)nnc1SCC(=O)c1c(N)n(C)c(=O)n(C)c1=O | 1 | 24* | -15 | 0 | -14
Cc1cc(OCC(=O)Nc2ccccn2)c2c(C)c(C)c(=O)oc2c1 | 1 | 33* | -18 | -1 | 2
CN1/C(=C/C(=S)NC(=O)C2(C)CC2(Cl)Cl)C(C)(C)c2ccccc21 (centres undefined) | -3 | 23* | 0 | 0 | -2
CCOc1ccc(N=Nc2c(=O)[nH]n3c(=O)cc(C)[nH]c23)cc1 | -14 | 25* | -62 | -15 | 41* | RORg counter=>40
O=S(=O)(O)c1cccc(N=Nc2c(O)ccc3ccccc23)c1 | 1 | 30* | -13 | -8 | 6
CCOC(=O)Cc1c(C)nc(Cc2ccc(OC(C)C)cc2)[nH]c1=O | 1 | -3 | 7 | -4 | x
SMILES | NR2E3 ag-1 | Rev-erbA mod | NR2E3 ag-2 | PG9 Ab binder | Rev-erbA confirm | others
Nc1ccn([C@@H]2O[C@H](CO)[C@@H](O)[C@@H]2O)c(=O)n1 | -2 | 1 | -23 | -1 | x
CC(=O)NCCC(=O)Nc1ccc(F)cc1C | -2 | 5 | 6 | -2 | x
Clc1ccccc1NN(Cc1ccncc1)c1ccccc1Cl | x | 18* | -6 | 0 | 10
COc1ccccc1C(=O)COC(=O)Cn1[nH]c(=O)c2ccccc2c1=O | 5 | 22* | -18 | 0 | 9
O=C(Cc1cccc(NC(=O)C2CCN(C(=O)C3CCCC3)CC2)c1)Nc1cccc(C(=O)N2CCOCC2)c1 | x | 6 | -25 | -1 | x
O=C(NCc1ccccn1)c1ccc(Cn2c(=S)[nH]c3ccc(Br)cc3c2=O)cc1 | 2 | 42* | -6 | -1 | 35* | RORg counter=>40
Cc1cc(NC(=O)c2cccs2)cc(-c2nc3ncccc3o2)c1O | 3 | 71* | -6 | 1 | 67* | RORg counter=>40
